Test results as given in ChEMBL document CHEMBL4689842, “EUbOPEN Chemogenomics Library wave 1” (2021).

Test system: U2OS
Test: Multiplex assay against U2OS
Assay type: toxicity, cell-based
Settings: human
Procedure, shortened: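 Live cells were stained at seeding with Hoechst33342, BioTracker Green Microtubule Cytoskeleton Dye, MitoTracker Red and Annexin V Alexa Fluor 680. Following compound addition, they were imaged on a CQ1 microscope at 37°C and 5% CO2 and gated by CellPathfinder machine learning into Hoechst high-intensity objects or normal cells, with normal cells split into healthy, pyknosed or fragmented nuclei and pyknosed cells into mitotic or apoptotic. Tubulin, mitochondrial-mass and membrane-permeability phenotypes are per cents of healthy-nucleus cells.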

[1] = 12 h, 1 µM, compound concentration 1 uM, replicate 1
[2] = 12 h, 1 µM, compound concentration 1 uM, replicate 2
[3] = 12 h, 10 µM, compound concentration 10 uM, replicate 1
[4] = 12 h, 10 µM, compound concentration 10 uM, replicate 2
[5] = 24 h, 1 µM, compound concentration 1 uM, replicate 1
[6] = 24 h, 1 µM, compound concentration 1 uM, replicate 2
[7] = 24 h, 10 µM, compound concentration 10 uM, replicate 1
[8] = 24 h, 10 µM, compound concentration 10 uM, replicate 2
[9] = 48 h, 1 µM, compound concentration 1 uM, replicate 1
[10] = 48 h, 1 µM, compound concentration 1 uM, replicate 2
[11] = 48 h, 10 µM, compound concentration 10 uM, replicate 1
[12] = 48 h, 10 µM, compound concentration 10 uM, replicate 2

In the case of Cc1cn(-c2cc(NC(=O)c3ccc(C)c(Nc4nccc(-c5cccnc5)n4)c3)cc(C(F)(F)F)c2)cn1 [NILOTINIB], the “Population Apoptotic (%)” value [1] is reported as 46%, the “Population Fragmented Nuclei (%)” value [1] is reported as 14% and the “Population Healthy Nuclei (%)” value [1] is reported as 69%. The “Population Hoechst High Intensity Objects (%)” value [1] was 8%, the “Population Membrane Permeable-Phenotype (%)” value [1] was 10% and the “Population Mitochondria Different-Phenotype (%)” value [1] was 77%. For the same compound, the “Population Mitotic Cells (%)” value [1] was 53%, the “Population Normal (%)” value [1] was 91% and the “Population Pyknosed Nuclei (%)” value [1] was 16%. The “Population Tubulin-Different-Phenotype (%)” value [1] was 94%, the “Total Cell Count” value [1] was 134 and the “Population Apoptotic (%)” value [2] was 25%. For the same compound, the “Population Fragmented Nuclei (%)” value [2] was 1%, the “Population Healthy Nuclei (%)” value [2] was 86% and the “Population Membrane Permeable-Phenotype (%)” value [2] was 1%. For the same compound, the “Population Mitochondria Different-Phenotype (%)” value [2] was 18%, the “Population Mitotic Cells (%)” value [2] was 75% and the “Population Pyknosed Nuclei (%)” value [2] was 11%. For the same compound, the “Population Tubulin-Different-Phenotype (%)” value [2] was 10%, the “Total Cell Count” value [2] was 66 and the “Population Apoptotic (%)” value [3] was 86%. The “Population Fragmented Nuclei (%)” value [3] was 45%, the “Population Healthy Nuclei (%)” value [3] was 20% and the “Population Hoechst High Intensity Objects (%)” value [3] was 49%. For the same compound, the “Population Membrane Permeable-Phenotype (%)” value [3] was 30%, the “Population Mitochondria Different-Phenotype (%)” value [3] was 89% and the “Population Mitotic Cells (%)” value [3] was 13%. The “Population Normal (%)” value [3] was 50%, the “Population Pyknosed Nuclei (%)” value [3] was 33% and the “Population Tubulin-Different-Phenotype (%)” value [3] was 93%. For the same compound, the “Total Cell Count” value [3] was 185, the “Population Apoptotic (%)” value [4] was 33% and the “Population Fragmented Nuclei (%)” value [4] was 18%. The “Population Healthy Nuclei (%)” value [4] was 72%, the “Population Hoechst High Intensity Objects (%)” value [4] was 7% and the “Population Membrane Permeable-Phenotype (%)” value [4] was 4%. The “Population Mitochondria Different-Phenotype (%)” value [4] was 61%, the “Population Mitotic Cells (%)” value [4] was 66% and the “Population Normal (%)” value [4] was 92%. The “Population Pyknosed Nuclei (%)” value [4] was 9%, the “Population Tubulin-Different-Phenotype (%)” value [4] was 63% and the “Total Cell Count” value [4] was 73. The “Population Apoptotic (%)” value [5] was 55%, the “Population Fragmented Nuclei (%)” value [5] was 12% and the “Population Healthy Nuclei (%)” value [5] was 66%. The “Population Hoechst High Intensity Objects (%)” value [5] was 6%, the “Population Membrane Permeable-Phenotype (%)” value [5] was 14% and the “Population Mitochondria Different-Phenotype (%)” value [5] was 73%. The “Population Mitotic Cells (%)” value [5] was 44%, the “Population Normal (%)” value [5] was 93% and the “Population Pyknosed Nuclei (%)” value [5] was 20%. The “Population Tubulin-Different-Phenotype (%)” value [5] was 92%, the “Total Cell Count” value [5] was 135 and the “Population Apoptotic (%)” value [6] was 40%. For the same compound, the “Population Fragmented Nuclei (%)” value [6] was 14%, the “Population Healthy Nuclei (%)” value [6] was 79% and the “Population Hoechst High Intensity Objects (%)” value [6] was 5%. For the same compound, the “Population Membrane Permeable-Phenotype (%)” value [6] was 2%, the “Population Mitochondria Different-Phenotype (%)” value [6] was 20% and the “Population Mitotic Cells (%)” value [6] was 60%. The “Population Normal (%)” value [6] was 94%, the “Population Pyknosed Nuclei (%)” value [6] was 5% and the “Population Tubulin-Different-Phenotype (%)” value [6] was 12%. For the same compound, the “Total Cell Count” value [6] was 67, the “Population Apoptotic (%)” value [7] was 85% and the “Population Fragmented Nuclei (%)” value [7] was 60%. For the same compound, the “Population Healthy Nuclei (%)” value [7] was 16%, the “Population Hoechst High Intensity Objects (%)” value [7] was 60% and the “Population Membrane Permeable-Phenotype (%)” value [7] was 29%. The “Population Mitochondria Different-Phenotype (%)” value [7] was 71%, the “Population Mitotic Cells (%)” value [7] was 14% and the “Population Normal (%)” value [7] was 39%. For the same compound, the “Population Pyknosed Nuclei (%)” value [7] was 23%, the “Population Tubulin-Different-Phenotype (%)” value [7] was 78% and the “Total Cell Count” value [7] was 184. The “Population Apoptotic (%)” value [8] was 0%, the “Population Fragmented Nuclei (%)” value [8] was 12% and the “Population Healthy Nuclei (%)” value [8] was 83%. The “Population Hoechst High Intensity Objects (%)” value [8] was 2%, the “Population Membrane Permeable-Phenotype (%)” value [8] was 1% and the “Population Mitochondria Different-Phenotype (%)” value [8] was 42%. For the same compound, the “Population Mitotic Cells (%)” value [8] was 100%, the “Population Normal (%)” value [8] was 97% and the “Population Pyknosed Nuclei (%)” value [8] was 4%. The “Population Tubulin-Different-Phenotype (%)” value [8] was 30%, the “Total Cell Count” value [8] was 93 and the “Population Apoptotic (%)” value [9] was 65%. For the same compound, the “Population Fragmented Nuclei (%)” value [9] was 14%, the “Population Healthy Nuclei (%)” value [9] was 67% and the “Population Hoechst High Intensity Objects (%)” value [9] was 3%. For the same compound, the “Population Membrane Permeable-Phenotype (%)” value [9] was 16%, the “Population Mitochondria Different-Phenotype (%)” value [9] was 54% and the “Population Mitotic Cells (%)” value [9] was 34%. For the same compound, the “Population Normal (%)” value [9] was 96%, the “Population Pyknosed Nuclei (%)” value [9] was 17% and the “Population Tubulin-Different-Phenotype (%)” value [9] was 80%. For the same compound, the “Total Cell Count” value [9] was 127, the “Population Apoptotic (%)” value [10] was 25% and the “Population Fragmented Nuclei (%)” value [10] was 4%. The “Population Healthy Nuclei (%)” value [10] was 92%, the “Population Hoechst High Intensity Objects (%)” value [10] was 5% and the “Population Membrane Permeable-Phenotype (%)” value [10] was 6%. The “Population Mitochondria Different-Phenotype (%)” value [10] was 18%, the “Population Mitotic Cells (%)” value [10] was 75% and the “Population Normal (%)” value [10] was 94%. For the same compound, the “Population Pyknosed Nuclei (%)” value [10] was 3%, the “Population Tubulin-Different-Phenotype (%)” value [10] was 24% and the “Total Cell Count” value [10] was 64. For the same compound, the “Population Apoptotic (%)” value [11] was 85%, the “Population Fragmented Nuclei (%)” value [11] was 69% and the “Population Healthy Nuclei (%)” value [11] was 10%. For the same compound, the “Population Hoechst High Intensity Objects (%)” value [11] was 61%, the “Population Membrane Permeable-Phenotype (%)” value [11] was 24% and the “Population Mitochondria Different-Phenotype (%)” value [11] was 33%. The “Population Mitotic Cells (%)” value [11] was 15%, the “Population Normal (%)” value [11] was 38% and the “Population Pyknosed Nuclei (%)” value [11] was 19%. For the same compound, the “Population Tubulin-Different-Phenotype (%)” value [11] was 40%, the “Total Cell Count” value [11] was 245 and the “Population Apoptotic (%)” value [12] was 11%. For the same compound, the “Population Fragmented Nuclei (%)” value [12] was 15%, the “Population Healthy Nuclei (%)” value [12] was 75% and the “Population Hoechst High Intensity Objects (%)” value [12] was 4%. For the same compound, the “Population Membrane Permeable-Phenotype (%)” value [12] was 8%, the “Population Mitochondria Different-Phenotype (%)” value [12] was 20% and the “Population Mitotic Cells (%)” value [12] was 88%. The “Population Normal (%)” value [12] was 95%, the “Population Pyknosed Nuclei (%)” value [12] was 9% and the “Population Tubulin-Different-Phenotype (%)” value [12] was 25%. The “Total Cell Count” value [12] was 132.
